Activity calls are given as the source filed them.
Experiments:
[1] = target: Cannabinoid receptor 2 (Homo sapiens, UniProt P34972); experiment: Displacement of [3H]CP-55940 from human CB2 receptor expressed in HEK293 cell membrane by competitive binding assay; format: cell membranes
In short: (§1)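 Competition-equilibrium binding against [3H]CP-55,940 in rat brain membranes (CB1), mouse spleen membranes (mCB2), or membranes of HEK293 cells expressing hCB2. IC50 was obtained by nonlinear regression and converted to Ki. Ki is the mean of three independent experiments, each run in duplicate.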

[2] = Selectivity ratio of Ki for mouse CB2 receptor to Ki for rat CB1 receptor
[3] = Selectivity ratio of Ki for human CB2 receptor to Ki for rat CB1 receptor
[4] = target: Cannabinoid receptor 2 (Mus musculus, UniProt P47936); experiment: Displacement of [3H]CP-55940 from mouse CB2 receptor expressed in mouse spleen membrane by competitive binding assay; format: cell membranes; in short: as §1
[5] = target: Cannabinoid receptor 1 (Rattus norvegicus, UniProt P20272); experiment: Displacement of [3H]CP-55940 from rat CB1 receptor expressed in rat brain membrane by competitive binding assay; format: cell membranes
[6] = tested on: Rattus norvegicus; experiment: Antinociceptive activity in Sprague-Dawley rat assessed as increase in tail-flick latency period at 0.1 to 10 mg/kg, sc after 6 hrs by tail-flick test; format: functional, organism-based
In short: (§2)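 Female Sprague-Dawley rats (235–350 g; n = 5–7/group), retested at least 7 days apart. Compound was dissolved in 20% ethanol/20% emulphor/60% saline, diluted with saline, and given sc at 1.0 mL/kg. Radiant-heat tail-flick latency was measured over 6 h with a 6 s cutoff. %MPE = 100 × (test − baseline)/(6 − baseline). Dose-effect curves used each rat's maximum effect.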

[7] = tested on: Rattus norvegicus; experiment: Antinociceptive activity in Sprague-Dawley rat assessed as increase in tail-flick latency period at 0.1 to 10 mg/kg, sc after 60 to 120 mins by tail-flick test; format: functional, organism-based; in short: as §2
[8] = tested on: Rattus norvegicus; experiment: Hypothermic effect in Sprague-Dawley rat assessed as decrease in core body temperature at 10 mg/kg; format: functional
In short: (§3)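 Female Sprague-Dawley rats (n = 5–7/group), minimally restrained and isolated, each with a thermistor probe inserted 7 cm and taped to the tail. Two baselines were taken 15 min apart, then sc injection (20% ethanol/20% emulphor/60% saline diluted with saline, 1.0 mL/kg). Temperature was read every 30 min for 3 h, then hourly to 6 h, as change from mean baseline.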

[9] = target: Cannabinoid receptor 1 (Homo sapiens, UniProt P21554); experiment: Agonist activity at human CB1 receptor transfected in human U2OS cells assessed as beta-arrestin2-GFP aggregation after 40 mins; format: cell-based
[10] = tested on: Rattus norvegicus; experiment: Antinociceptive activity in Sprague-Dawley rat assessed as increase in tail-flick latency period at 1 mg/kg, sc by tail-flick test; format: functional, organism-based; design: dose 1 mg/kg; in short: as §2
[11] = tested on: Rattus norvegicus; experiment: Hypothermic effect in Sprague-Dawley rat assessed as decrease in core body temperature at 1 mg/kg, sc measured over 6 hrs; format: functional; settings: route subcutaneous; in short: as §3
[12] = tested on: Rattus norvegicus; experiment: Hypothermic effect in sc dosed Sprague-Dawley rat assessed as decrease in core body temperature after 60 mins to 6 hrs; format: functional, organism-based; in short: as §3

Sequence of Cannabinoid receptor 2 (Mus musculus, UniProt P47936) (P47936 whole entry): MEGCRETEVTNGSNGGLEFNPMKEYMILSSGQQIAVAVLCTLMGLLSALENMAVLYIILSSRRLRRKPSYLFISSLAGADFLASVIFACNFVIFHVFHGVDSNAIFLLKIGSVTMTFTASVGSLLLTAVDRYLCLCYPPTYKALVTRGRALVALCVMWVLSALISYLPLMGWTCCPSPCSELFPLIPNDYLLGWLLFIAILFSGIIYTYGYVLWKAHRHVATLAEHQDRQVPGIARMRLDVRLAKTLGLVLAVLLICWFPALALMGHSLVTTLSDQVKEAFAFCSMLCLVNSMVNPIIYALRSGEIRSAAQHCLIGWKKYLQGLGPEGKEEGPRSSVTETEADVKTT
Sequence of Cannabinoid receptor 1 (Homo sapiens, UniProt P21554) (P21554 whole entry): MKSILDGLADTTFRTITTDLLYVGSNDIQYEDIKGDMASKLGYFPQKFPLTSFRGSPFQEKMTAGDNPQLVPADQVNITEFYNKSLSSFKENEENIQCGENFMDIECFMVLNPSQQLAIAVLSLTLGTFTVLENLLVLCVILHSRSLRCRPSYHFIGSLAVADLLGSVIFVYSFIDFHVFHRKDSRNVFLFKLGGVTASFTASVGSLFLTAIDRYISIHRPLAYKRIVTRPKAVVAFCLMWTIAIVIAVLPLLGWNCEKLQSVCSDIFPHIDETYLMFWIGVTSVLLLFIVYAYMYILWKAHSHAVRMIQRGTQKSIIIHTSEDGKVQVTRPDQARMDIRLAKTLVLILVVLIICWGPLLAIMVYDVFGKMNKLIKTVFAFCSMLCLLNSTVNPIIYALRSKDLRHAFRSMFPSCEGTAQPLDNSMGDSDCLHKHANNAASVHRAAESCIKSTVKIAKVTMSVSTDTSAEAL
Sequence of Cannabinoid receptor 1 (Rattus norvegicus, UniProt P20272) (P20272 whole entry): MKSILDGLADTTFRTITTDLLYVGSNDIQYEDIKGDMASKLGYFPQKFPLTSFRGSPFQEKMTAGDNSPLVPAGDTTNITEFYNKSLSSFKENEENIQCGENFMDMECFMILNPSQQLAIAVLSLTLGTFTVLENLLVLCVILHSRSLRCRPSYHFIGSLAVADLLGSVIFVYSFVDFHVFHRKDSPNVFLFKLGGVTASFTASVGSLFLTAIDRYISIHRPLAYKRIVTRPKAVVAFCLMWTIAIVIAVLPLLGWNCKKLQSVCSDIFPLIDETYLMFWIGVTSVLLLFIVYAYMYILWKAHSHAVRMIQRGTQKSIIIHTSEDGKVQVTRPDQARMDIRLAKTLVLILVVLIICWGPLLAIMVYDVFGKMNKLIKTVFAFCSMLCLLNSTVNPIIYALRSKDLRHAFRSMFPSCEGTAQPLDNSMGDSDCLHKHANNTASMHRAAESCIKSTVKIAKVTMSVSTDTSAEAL
Sequence of Cannabinoid receptor 2 (Homo sapiens, UniProt P34972) (P34972 whole entry): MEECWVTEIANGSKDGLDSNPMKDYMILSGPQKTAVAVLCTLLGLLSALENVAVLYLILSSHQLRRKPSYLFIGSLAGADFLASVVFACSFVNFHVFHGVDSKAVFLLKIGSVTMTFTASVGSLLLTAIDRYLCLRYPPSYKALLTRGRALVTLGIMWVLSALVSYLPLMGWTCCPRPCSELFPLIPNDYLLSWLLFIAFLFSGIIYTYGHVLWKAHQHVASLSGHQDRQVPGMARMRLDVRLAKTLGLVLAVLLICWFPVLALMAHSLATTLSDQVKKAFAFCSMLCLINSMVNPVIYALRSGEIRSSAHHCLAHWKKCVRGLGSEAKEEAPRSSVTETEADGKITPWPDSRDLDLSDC

| Structure (SMILES) | Ki [1] [nM] | Ratio Ki [2] | Ratio Ki [3] | Ki [4] [nM] | Ki [5] [nM] | Activity [6] | Activity [7] | Activity [8] | EC50 [9] [nM] | T [8] [°C] | Activity [10] | T [11] [°C] | Activity [12] |
| --- | --- | --- | --- | --- | --- | --- | --- | --- | --- | --- | --- | --- | --- |
| CC1(C)Oc2cc(C34CC5CC(CC(C5)C3)C4)cc(O)c2-c2cc(O)ccc21 | 551 | 2.8 | 6.2 | 251 | 88.6 |  |  |  |  |  |  |  |  |
| CC1(C)Oc2cc(C34CC5CC(CC(C5)C3)C4)cc(O)c2[C@@H]2CC(=O)CC[C@H]21 | 338 |  |  | 250 |  |  |  |  |  |  |  |  |  |
| CC1(C)Oc2cc(C34CC5CC(CC(C5)C3)C4)cc(O)c2[C@@H]2C[C@H](CC=O)CC[C@H]21 | 11.2 | 2.6 | 0.8 | 34.3 | 13.2 |  |  |  |  |  |  |  |  |
| Cc1ccc2c(c1)-c1c(O)cc(C34CC5CC(CC(C5)C3)C4)cc1OC2(C)C | 63.5 | 0.7 | 1 | 42.2 | 62 |  |  |  |  |  |  |  |  |
| CC1=CC[C@@H]2[C@@H](C1)c1c(O)cc(C34CC5CC(CC(C5)C3)C4)cc1OC2(C)C |  |  |  |  |  | Active | Active | inactive | 1530 |  |  |  |  |
| CC1(C)Oc2cc(C34CC5CC(CC(C5)C3)C4)cc(O)c2-c2cc(CO)ccc21 | 46.7 | 15.4 | 22.2 | 32.3 | 2.1 |  |  |  | 450 | 4.1 |  |  |  |
| COc1ccc2c(c1)-c1c(O)cc(C34CC5CC(CC(C5)C3)C4)cc1OC2(C)C | 338 | 1.9 | 0.7 | 950 | 507 |  |  |  |  |  |  |  |  |
| CC1(C)Oc2cc(C34CC5CC(CC(C5)C3)C4)cc(O)c2[C@@H]2C[C@H](CCO)CC[C@H]21 | 33.3 | 4.5 | 3.9 | 38.4 | 8.6 |  |  |  |  |  |  |  |  |
| CC1(C)Oc2cc(C34CC5CC(CC(C5)C3)C4)cc(O)c2[C@@H]2C[C@H](C=O)CC[C@H]21 | 5.5 | 0.5 | 0.1 | 25.7 | 52.9 |  |  |  |  |  |  |  |  |
| CC1(C)Oc2cc(C34CC5CC(CC(C5)C3)C4)cc(O)c2[C@@H]2C[C@H](CO)CC[C@H]21 | 11.3 | 2.5 | 2.3 | 12.1 | 4.9 |  |  |  | 96 |  | Active | 6.4 | Dose-dependent effect |
| CC1(C)Oc2cc(C34CC5CC(CC(C5)C3)C4)cc(O)c2[C@@H]2C[C@H](O)CC[C@H]21 | 40.5 |  |  | 39.4 | 23.9 |  |  |  |  |  |  |  |  |
| CC1(C)Oc2cc(C34CC5CC(CC(C5)C3)C4)cc(O)c2[C@@H]2CC(CO)=CC[C@H]21 | 14 | 1.5 | 1.9 | 10.6 | 7.2 |  |  |  | 230 |  |  |  |  |
| CO/C=C\[C@@H]1CC[C@@H]2[C@@H](C1)c1c(O)cc(C34CC5CC(CC(C5)C3)C4)cc1OC2(C)C | 67.2 | 2.9 | 2.2 | 90.3 | 31 |  |  |  |  |  |  |  |  |
| CC1(C)Oc2cc(C34CC5CC(CC(C5)C3)C4)cc(O)c2[C@@H]2C[C@@H](CCO)CC[C@H]21 | 365 | 0.5 | 8.9 | 21 | 40.9 |  |  |  |  |  |  |  |  |
| CC1(C)Oc2cc(C34CC5CC(CC(C5)C3)C4)cc(O)c2[C@@H]2C[C@H](CI)CC[C@H]21 | 262 | 1.4 | 1.1 | 346 | 241 |  |  |  |  |  |  |  |  |
| CC(C)(C)C(=O)OCC1=CC[C@@H]2[C@@H](C1)c1c(O)cc(C34CC5CC(CC(C5)C3)C4)cc1OC2(C)C | 49.2 | 7.6 | 3 | 126 | 16.5 |  |  |  |  |  |  |  |  |
| CC1(C)Oc2cc(C34CC5CC(CC(C5)C3)C4)cc(O)c2[C@@H]2C[C@H](CC#N)CC[C@H]21 | 100 | 1.8 | 2.1 | 87 | 48.7 |  |  |  |  |  |  |  |  |
| CC1(C)Oc2cc(C34CC5CC(CC(C5)C3)C4)cc(O)c2[C@@H]2C[C@@H](C=O)CC[C@H]21 | 9 | 0.4 | 0.2 | 20.1 | 48.2 |  |  |  |  |  |  |  |  |
| CC1(C)Oc2cc(C34CC5CC(CC(C5)C3)C4)cc(O)c2[C@@H]2C[C@@H](O)CC[C@H]21 | 672 |  |  | 255 | 146 |  |  |  |  |  |  |  |  |
| CC1(C)Oc2cc(C34CC5CC(CC(C5)C3)C4)cc(O)c2[C@@H]2C[C@@H](CO)CC[C@H]21 | 121 | 2.2 | 4 | 65.1 | 30.1 |  |  |  |  |  |  |  |  |
| CC1(C)Oc2cc(C34CC5CC(CC(C5)C3)C4)cc(O)c2[C@@H]2C[C@@H](CC=O)CC[C@H]21 | 7.8 | 0.5 | 0.4 | 8.1 | 17.5 |  |  |  |  |  |  |  |  |

From ChEMBL document CHEMBL2346593, “Novel adamantyl cannabinoids as CB1 receptor probes” (J Med Chem, 2013)
